We go through three compounds from ChEMBL document CHEMBL3608281, “Synthesis and biological evaluation of novel 3,9-substituted β-carboline derivatives as anticancer agents” (Bioorg Med Chem Lett, 2015).

Active and inactive are the calls of the source. No cut-off for these calls is given here. Where only a bound is given, the exact number is not on record here.

Experiment [1] concerns HL-60. In words: Induction of apoptosis in human HL60 cells assessed as induction of AIF protein release into cytosol at 5 uM incubated for 24 hrs and 48 hrs by Western blotting method. The class given is functional, cell-based. Background: In western blotting, separated proteins are transferred to a membrane and probed.
The subject of experiment [2] is COLO 205. Put plainly: Cytotoxicity against human COLO205 cells incubated for 48 hrs by MTT assay. The class given is functional, cell-based. To be noted: COLO 205, 48 h. The procedure, abridged: (§1)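 Human tumour lines (HL-60 leukemia, Hep3B liver, H460 lung, A498 renal, COLO205 colon, 2774 and SK-OV-3 ovarian) and normal Detroit 551 skin fibroblasts were exposed to a range of concentrations for 48 h. IC50 is the concentration giving 50% proliferation inhibition, as the mean of three independent determinations.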

The subject of experiment [3] is HL-60. In words: Increase in FasL protein expression in human HL60 cells at 5 uM incubated for 24 hrs and 48 hrs by Western blotting method. The class given is functional, cell-based. The gist of the method:
(§2)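 HL-60 cells were exposed to 5 μM for 24 and 48 h. Lysates were immunoblotted for Fas, DR4, DR5, FasL, TRAIL, Bax, Bcl-2, caspase-9, caspase-3 and PARP (cleavage), with β-actin as loading control.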

The subject of experiment [4] is HL-60. In words: Induction of apoptosis in human HL60 cells assessed as upregulation of caspase-3 protein expression at 5 uM incubated for 24 hrs and 48 hrs by Western blotting method. The class given is functional, cell-based. The gist of the method:
as §2

For experiment [5], the system named is HL-60. In words: Induction of apoptosis in human HL60 cells assessed as late apoptotic cells level at 5 uM incubated for 48 hrs by annexin V/propidium iodide staining based flow cytometry (reference value: 0.4%). The class given is functional. On the technique in general: Flow cytometry measures light scatter and fluorescence of single cells or particles in a stream.

Experiment [6] can be described thus: Cytotoxicity against human H460 cells incubated for 48 hrs by MTT assay. To be noted: NCI-H460, 48 h. Type of experiment: functional, cell-based. The gist of the method: as §1
Background: Formazan colour is commonly taken as a measure of viable cells.

In experiment [7] the test system is SK-OV-3. Put plainly: Cytotoxicity against human SKOV3 cells incubated for 48 hrs by MTT assay. Type of experiment: functional, cell-based. To be noted: SK-OV-3, 48 h. The gist of the method:
as §1

Experiment [8] relates to HL-60. In words: Cytotoxicity against human HL60 cells incubated for 48 hrs by MTT assay. Type of experiment: functional, cell-based. The settings on record: HL-60, 48 h. The gist of the method: as §1
Experiment [9] relates to HL-60. Put plainly: Induction of cell cycle arrest in human HL60 cells assessed as accumulation at subG1 phase at 10 uM incubated for 48 hrs by propidium iodide staining based flow cytometry (reference value: 2.5%). Type of experiment: functional.
The test system of experiment [10] is HL-60. Put plainly: Increase in Fas protein expression in human HL60 cells at 5 uM incubated for 24 hrs and 48 hrs by Western blotting method. Type of experiment: functional, cell-based. The procedure, abridged:
as §2

Experiment [11] has as its system HL-60. Put plainly: Induction of apoptosis in human HL60 cells assessed as early apoptotic cells level at 5 uM incubated for 48 hrs by annexin V/propidium iodide staining based flow cytometry (reference value: 0%). The class given is functional.
Experiment [12] relates to HL-60. In words: Induction of apoptosis in human HL60 cells assessed as induction of cytochrome-c protein release into cytosol at 5 uM incubated for 24 hrs and 48 hrs by Western blotting method. Type of experiment: functional, cell-based.
In experiment [13] the test system is HL-60. Put plainly: Induction of cell cycle arrest in human HL60 cells assessed as accumulation at G2/M phase at 1 uM incubated for 48 hrs by propidium iodide staining based flow cytometry (reference value: 16.77%). The class given is functional.
Experiment [14] has as its system HL-60. In words: Increase in TRAIL protein expression in human HL60 cells at 5 uM incubated for 24 hrs and 48 hrs by Western blotting method. Type of experiment: functional, cell-based. The gist of the method: as §2
The test system of experiment [15] is HL-60. In words: Induction of cell cycle arrest in human HL60 cells assessed as accumulation at S phase at 1 uM incubated for 48 hrs by propidium iodide staining based flow cytometry (reference value: 43.72%). Type of experiment: functional.
Experiment [16] relates to HL-60. In words: Induction of cell cycle arrest in human HL60 cells assessed as accumulation at G0/G1 phase at 1 uM incubated for 48 hrs by propidium iodide staining based flow cytometry (reference value: 39.51%). The class given is functional.
The test system of experiment [17] is HL-60. In words: Induction of apoptosis in human HL60 cells assessed as increase in Bax protein level at 5 uM incubated for 24 hrs and 48 hrs by Western blotting method. Type of experiment: functional, cell-based. The gist of the method:
as §2

Experiment [18] has as its system HL-60. In words: Induction of apoptosis in human HL60 cells assessed as induction of PARP cleavage at 5 uM incubated for 24 hrs and 48 hrs by Western blotting method. The class given is functional, cell-based. The procedure, abridged:
as §2

The subject of experiment [19] is HL-60. Put plainly: Induction of apoptosis in human HL60 cells assessed as induction of endonuclease-G protein release into cytosol at 5 uM incubated for 24 hrs and 48 hrs by Western blotting method. Type of experiment: functional, cell-based.
The test system of experiment [20] is HL-60. Put plainly: Induction of cell cycle arrest in human HL60 cells assessed as accumulation at G0/G1 phase at 10 uM incubated for 48 hrs by propidium iodide staining based flow cytometry (reference value: 39.51%). Type of experiment: functional.
The test system of experiment [21] is HL-60. In words: Induction of cell cycle arrest in human HL60 cells assessed as accumulation at subG1 phase at 5 uM incubated for 48 hrs by propidium iodide staining based flow cytometry (reference value: 2.5%). The class given is functional.
Experiment [22] deals with HL-60. Put plainly: Induction of cell cycle arrest in human HL60 cells assessed as accumulation at S phase at 5 uM incubated for 48 hrs by propidium iodide staining based flow cytometry (reference value: 43.72%). Type of experiment: functional.
For experiment [23], the system named is HL-60. Put plainly: Induction of apoptosis in human HL60 cells assessed as late apoptotic cells level at 5 uM incubated for 24 hrs by annexin V/propidium iodide staining based flow cytometry (reference value: 0.4%). The class given is functional.
For experiment [24], the system named is A498. In words: Cytotoxicity against human A498 cells incubated for 48 hrs by MTT assay. The settings on record: A498, 48 h. Type of experiment: functional, cell-based.
Experiment [25] is described as follows: Cytotoxicity against human 2774 cells incubated for 48 hrs by MTT assay. Type of experiment: functional, cell-based. The procedure, abridged:
as §1

Experiment [26] deals with HL-60. In words: Induction of cell cycle arrest in human HL60 cells assessed as accumulation at subG1 phase incubated for 48 hrs by propidium iodide staining based flow cytometry. The class given is functional.
For experiment [27], the system named is HL-60. Put plainly: Induction of apoptosis in human HL60 cells assessed as induction of Apaf-1 protein release into cytosol at 5 uM incubated for 24 hrs and 48 hrs by Western blotting method. Type of experiment: functional, cell-based.
Experiment [28] deals with HL-60. In words: Induction of cell morphology changes in human HL60 cells assessed as induction of appearance apoptotic bodies at 5 uM incubated for 24 hrs by a phase-contrast microscopy. The class given is functional, cell-based. The procedure, abridged:
(§3)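 HL-60 cells were treated at 1, 5 and 10 μM for 24 h and 48 h and examined microscopically for nuclear shrinkage and apoptotic bodies.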

The test system of experiment [29] is HL-60. In words: Induction of apoptosis in human HL60 cells assessed as upregulation of caspase-9 protein expression at 5 uM incubated for 24 hrs and 48 hrs by Western blotting method. Type of experiment: functional, cell-based. The procedure, abridged: as §2
For experiment [30], the system named is HL-60. Put plainly: Induction of cell cycle arrest in human HL60 cells assessed as accumulation at G0/G1 phase at 5 uM incubated for 48 hrs by propidium iodide staining based flow cytometry (reference value: 39.51%). Type of experiment: functional.
Experiment [31] concerns HL-60. In words: Increase in DR4 protein expression in human HL60 cells at 5 uM incubated for 24 hrs and 48 hrs by Western blotting method. Type of experiment: functional, cell-based. The procedure, abridged: as §2
Experiment [32] concerns HL-60. In words: Induction of cell cycle arrest in human HL60 cells assessed as accumulation at G2/M phase at 10 uM incubated for 48 hrs by propidium iodide staining based flow cytometry (reference value: 16.77%). Type of experiment: functional.
Experiment [33] concerns HL-60. Put plainly: Induction of cell morphology changes in human HL60 cells assessed as induction of nuclear shrinkage at 5 uM incubated for 24 hrs by a phase-contrast microscopy. The class given is functional, cell-based. The gist of the method:
as §3

In experiment [34] the test system is HL-60. In words: Induction of cell cycle arrest in human HL60 cells assessed as accumulation at G2/M phase at 5 uM incubated for 48 hrs by propidium iodide staining based flow cytometry (reference value: 16.77%). The class given is functional.
Experiment [35] deals with HL-60. Put plainly: Induction of apoptosis in human HL60 cells assessed as reduction in Bcl-2 protein level at 5 uM incubated for 24 hrs and 48 hrs by Western blotting method. The class given is functional, cell-based. The gist of the method:
as §2

Experiment [36] can be described thus: Cytotoxicity against human Hep3B cells incubated for 48 hrs by MTT assay. Type of experiment: functional, cell-based, Hep 3B2. The procedure, abridged: as §1
Experiment [37] has as its system HL-60. Put plainly: Increase in DR5 protein expression in human HL60 cells at 5 uM incubated for 24 hrs and 48 hrs by Western blotting method. The class given is functional, cell-based. The gist of the method:
as §2

Experiment [38] deals with Detroit 551. Put plainly: Cytotoxicity against human Detroit 551 cells incubated for 48 hrs by MTT assay. Type of experiment: cell-based. To be noted: Detroit 551, 48 h. The procedure, abridged: as §1
Experiment [39] has as its system HL-60. Put plainly: Induction of apoptosis in human HL60 cells assessed as early apoptotic cells level at 5 uM incubated for 24 hrs by annexin V/propidium iodide staining based flow cytometry (reference value: 0%). The class given is functional.
In experiment [40] the test system is HL-60. In words: Induction of cell cycle arrest in human HL60 cells assessed as accumulation at S phase at 10 uM incubated for 48 hrs by propidium iodide staining based flow cytometry (reference value: 43.72%). Type of experiment: functional.
The test system of experiment [41] is HL-60. Put plainly: Induction of cell cycle arrest in human HL60 cells assessed as accumulation at subG1 phase at 1 uM incubated for 48 hrs by propidium iodide staining based flow cytometry (reference value: 2.5%). Type of experiment: functional.
Experiment [42] relates to MCF7. Put plainly: Cytotoxicity against human MCF7 cells. Type of experiment: functional, cell-based.
Experiment [43] deals with COLO 205. Put plainly: Cytotoxicity against human COLO205 cells. The class given is functional, cell-based.
Experiment [44] concerns HL-60. In words: Cytotoxicity against human HL60 cells. Type of experiment: functional, cell-based.

A word on the IC50: it is the concentration that gives 50% inhibition. Read a high IC50 as lower potency.

As to `COc1ccccc1Cn1c2ccccc2c2cc(C(=O)O)ncc21`, the result in experiment [1], in [4], in experiment [12], in [17], in [18] and in experiment [19] was Active. Moreover, the result in [27], in experiment [28], in [29], in experiment [33] and in [35] was Active. Moreover, the IC50 is 32.5 µM in experiment [2]; 8 µM in [6]; 21.4 µM in [7]; 4 µM in [8]; 7.5 µM in experiment [24]; 12.6 µM in experiment [25]. Also, the IC50 in [36] was 6.7 µM; in experiment [38], more than 100 µM. The outcome in experiment [3], in experiment [10], in experiment [14], in experiment [31] and in [37] was inactive. The Activity is 38.6% in experiment [5]; 17.79% in experiment [9]; 46.6% in experiment [11]; 16.11% in [13]; 49.22% in experiment [15]; 34.67% in experiment [16]. Besides, the Activity is 55.62% in [20]; 14.55% in [21]; 50.19% in experiment [22]; 27.9% in experiment [23]; “Dose-dependent effect” in [26]; 37.39% in experiment [30]. In addition, the Activity in experiment [32] was 4.98%; in experiment [34], 12.42%; in experiment [39], 37.9%; in experiment [40], 39.4%; in experiment [41], 9.83%.

`OCc1ccc2c(c1)c1ccccc1n2Cc1ccc(Cl)nc1` returned an IC50 in experiment [42] of 20 µM.

As to `COc1cc(Cn2c3ccc(C(C)=O)cc3c3cccnc32)cc(OC)c1OC`, the IC50 stood at 0.52 µM in experiment [43] and 0.03 µM in experiment [44].
